Published values from different studies.
Organism: Staphylococcus aureus
Read-out: microbial growth

SMILES | technique | strain | time | MIC
O=C(C=Cc1ccc(O)c(O)c1)Oc1ccccc1 | broth dilution | FDA209 |  | 16 µg/mL
Cc1nn(-c2ccccc2)c2c1C(c1ccc([N+](=O)[O-])cc1)N(C(=O)c1ccncc1)N2 (centres unmarked) |  | MTCC96 | 24 h | 64 µg/mL
CC(C)(C)OC(=O)N1CCN(c2cc(C(=O)NCC(=O)O)ccc2NC(=O)c2cc(Br)c(Br)[nH]2)CC1 | broth dilution | ATCC29213 |  | > 32 µg/mL
C=C/C=C(\C)CC[C@@H]1C[C@@H](O)CC(=O)O1 | broth dilution | ATCC6538P |  | 256 µg/mL
Cc1nn(-c2ccccc2)c2c1C(c1ccc(N(C)C)cc1)N(C(=O)c1ccncc1)N2 (centres unmarked) |  | MTCC96 | 24 h | 8 µg/mL
CC(O)CSc1nnc(Cn2cnc3c2c(=O)n(C)c(=O)n3C)n1-c1ccccc1 (centres unmarked) |  |  |  | 9000 µg/mL
Cc1ccccc1NC(=O)C=Cc1ccc(O)c(O)c1 | broth dilution | FDA209 |  | 8 µg/mL
Cc1[nH]c(C(=O)Nc2ccc(C(=O)NCC(=O)O)cc2N2CC[C@@H](NC(=O)OC(C)(C)C)C2)c(Cl)c1Cl | broth dilution | ATCC29213 |  | > 32 µg/mL
O=C(N[C@H](CO)[C@H](O)c1ccc([N+](=O)[O-])cc1)C(Cl)Cl |  |  | 24 h | 5 to 10 µM
O=C(C=Cc1ccc(O)c(O)c1)Oc1cccc2cccnc12 | broth dilution | FDA209 |  | 8 µg/mL
Cc1[nH]c(C(=O)Nc2ccc(C(=O)NCC(=O)O)cc2N2CC[C@@H](N)C2)c(Cl)c1Cl.Cl | broth dilution | ATCC29213 |  | > 32 µg/mL
CC(O)CSc1nnc(-c2ccccc2)n1-c1ccccc1 (centres unmarked) |  |  |  | 2000 µg/mL
Cc1nn(-c2ccccc2)c2c1C(c1cncs1)N(C(=O)c1ccncc1)N2 (centres unmarked) |  | MTCC96 | 24 h | 32 µg/mL
Cl.N[C@@H]1CCN(c2cc(C(=O)NCC(=O)O)ccc2NC(=O)c2cc(Br)c(Br)[nH]2)C1 | broth dilution | ATCC29213 |  | > 32 µg/mL
COc1ccc(C2c3c(C)nn(-c4ccccc4)c3NN2C(=O)c2ccncc2)cc1 (centres unmarked) |  | MTCC96 | 24 h | 64 µg/mL
CN[C@H](CC(C)C)C(=O)N[C@H]1C(=O)N[C@@H](CC(N)=O)C(=O)N[C@H]2C(=O)N[C@H]3C(=O)N[C@H](C(=O)N[C@H](C(=O)O)c4cc(O)cc(O)c4-c4cc3ccc4O)[C@H](O)c3ccc(c(Cl)c3)Oc3cc2cc(c3O[C@@H]2O[C@H](CO)[C@@H](O)[C@H](O)[C@H]2O[C@H]2C[C@](C)(N)[C@H](O)[C@H](C)O2)Oc2ccc(cc2Cl)[C@H]1O |  | BAA44 MRSA |  | 1 µM
O=c1c(O[C@@H]2O[C@H](CO)[C@@H](O)[C@H](O)[C@H]2O)c(-c2ccc(O)c(O)c2)oc2cc(O)cc(O)c12 | broth dilution |  | 16 h | > 100 µg/mL
